Test system: epidermal Langerhans cells
Experiment: Langerhans cell migration assay
Type: in vivo, BALB/c mice
Settings: 24 h after topical application of 0.5% DNFB on ear (Fig. 5 A)
Method in brief: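 Ears were harvested 24 h later. Epidermal sheets were separated (0.5 M ammonium thiocyanate, 20 min, 37°C), acetone-fixed and stained with FITC anti-IA mAb 2G9. IA+ cells were counted at ×400 in 10 fields/sample; 5–15 mice/group.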

O=[N+]([O-])c1ccc(F)c([N+](=O)[O-])c1 [DNFB, dinitrofluorobenzene]
reduction of epidermal Langerhans cell density: ~35%
